Test results taken from ChEMBL document CHEMBL1121955, “Cardenolide analogues. 14. Synthesis and biological activity of glucosides of C17 beta-modified derivatives of digitoxigenin” (J Med Chem, 1982).
Calls of active or inactive are those of the source.

Tests used:
Cavia porcellus [1] = species on record: Cavia porcellus; experiment: The dose producing 75% increase in contractility in guinea pig atria; format: functional
In short: (§1)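 Isolated guinea pig left atria were equilibrated 1 h, set to 1 g resting tension, and paced with 10-ms rectangular pulses at 90/min, 20% above threshold (minimum 5 V). Cumulative doses in propylene glycol/water (7:3) were added at 30-min intervals or 5 min after maximum effect. Isometric force change was referenced to control atria. At least nine replicate curves were fitted, and ΔF75 was read from the pooled fitted curve.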

Cavia porcellus [2] = species on record: Cavia porcellus; experiment: Binding affinity against digitalis receptor was determined relative to digitoxigenin
Cavia porcellus [3] = species on record: Cavia porcellus; experiment: The dose producing 75% increase in contractility in guinea pig atria
Cavia porcellus [4] = species on record: Cavia porcellus; experiment: The dose producing 75% increase in contractility in guinea pig atria; Inactive; format: functional; in short: as §1
Cavia porcellus [5] = species on record: Cavia porcellus; experiment: Relative potency of compound to Digitalis receptor was determined to that of digitoxigenin; Inactive

Row | Structure (SMILES) | Delta F75 (Cavia porcellus [1]) | other results
1 | C[C@]12CC[C@H](O[C@@H]3O[C@H](CO)[C@@H](O)[C@H](O)[C@H]3O)C[C@@H]1CC[C@@H]1[C@@H]2CC[C@]2(C)[C@@H](/C=C/C#N)CC[C@@]12O | 6.9e-07 M l-1 | –
2 | C[C@]12CC[C@H](O)C[C@H]1CC[C@@H]1[C@@H]2CC[C@]2(C)[C@@H](C3=CC(=O)OC3)CC[C@]12O [DIGITOXIGENIN] | – | Relative potency (Cavia porcellus [2]): 1; Delta F75 (Cavia porcellus [3]): 1.1e-06 M l-1
3 | CC(C)OC(=O)/C=C/[C@H]1CC[C@@]2(O)[C@@H]3CC[C@H]4C[C@@H](O[C@@H]5O[C@H](CO)[C@@H](O)[C@H](O)[C@H]5O)CC[C@]4(C)[C@H]3CC[C@]12C | 1.5e-05 M l-1 | –
4 | CCCOC(=O)/C=C/[C@H]1CC[C@@]2(O)[C@@H]3CC[C@H]4C[C@@H](O[C@@H]5O[C@H](CO)[C@@H](O)[C@H](O)[C@H]5O)CC[C@]4(C)[C@H]3CC[C@]12C | 1.1e-05 M l-1 | –
5 | CC(=O)/C=C/[C@H]1CC[C@]2(O)[C@@H]3CCC4C[C@@H](O)CC[C@]4(C)[C@H]3CC[C@]12C (some centres not stated) | 5.6e-06 M l-1 | –
6 | C[C@@H]1O[C@@H](O[C@H]2C[C@@H](O)[C@]3(CO)[C@H]4[C@H](O)C[C@]5(C)[C@@H](C6=CC(=O)OC6)CC[C@]5(O)[C@@H]4CC[C@]3(O)C2)[C@H](O)[C@H](O)[C@H]1O [OUABAIN] | – | Delta F75 (Cavia porcellus [3]): 2.9e-07 M l-1
7 | COC(=O)/C=C/[C@H]1CC[C@]2(O)[C@@H]3CCC4C[C@@H](O)CC[C@]4(C)[C@H]3CC[C@]12C (some centres not stated) | 3.8e-06 M l-1 | Relative potency (Cavia porcellus [2]): 0.29
8 | CCCCOC(=O)/C=C/[C@H]1CC[C@@]2(O)[C@@H]3CC[C@H]4C[C@@H](O[C@@H]5O[C@H](CO)[C@@H](O)[C@H](O)[C@H]5O)CC[C@]4(C)[C@H]3CC[C@]12C | 6.9e-05 M l-1 | –
9 | CC(C)COC(=O)/C=C/[C@H]1CC[C@@]2(O)[C@@H]3CC[C@H]4C[C@@H](O[C@@H]5O[C@H](CO)[C@@H](O)[C@H](O)[C@H]5O)CC[C@]4(C)[C@H]3CC[C@]12C | 6.3e-05 M l-1 | –
10 | C[C@H]1O[C@@H](O[C@H]2[C@@H](O)C[C@H](O[C@H]3[C@@H](O)C[C@H](O[C@H]4CC[C@@]5(C)[C@H](CC[C@@H]6[C@@H]5C[C@@H](O)[C@]5(C)[C@@H](C7=CC(=O)OC7)CC[C@]65O)C4)O[C@@H]3C)O[C@@H]2C)C[C@H](O)[C@@H]1O [DIGOXIN] | 6.6e-07 M l-1 | –
11 | C[C@]12CC[C@H](O)C[C@H]1CC[C@@H]1[C@@H]2CC[C@]2(C)[C@@H](/C=C/C(N)=O)CC[C@]12O | <20 M l-1 | Relative potency (Cavia porcellus [2]): < 0.01
12 | C[C@]12CC[C@H](O)CC1CC[C@@H]1[C@@H]2CC[C@]2(C)[C@@H](/C=C/C#N)CC[C@]12O (some centres not stated) | 1.6e-06 M l-1 | Relative potency (Cavia porcellus [2]): 0.69
13 | C[C@]12CC[C@H](O)CC1CC[C@@H]1[C@@H]2CC[C@]2(C)[C@@H](/C=C/C(=O)O)CC[C@]12O (some centres not stated) | – | Delta F75 (Cavia porcellus [4]): inactive; Relative potency (Cavia porcellus [5]): inactive
14 | C[C@H]1O[C@@H](O[C@H]2[C@@H](O)C[C@H](O[C@H]3[C@@H](O)C[C@H](O[C@H]4CC[C@@]5(C)[C@H](CC[C@@H]6[C@@H]5CC[C@]5(C)[C@@H](C7=CC(=O)OC7)CC[C@]65O)C4)O[C@@H]3C)O[C@@H]2C)C[C@H](O)[C@@H]1O [DIGITOXIN] | 1.6e-07 M l-1 | –
15 | CCOC(=O)/C=C/[C@H]1CC[C@@]2(O)[C@@H]3CC[C@H]4C[C@@H](O[C@@H]5O[C@H](CO)[C@@H](O)[C@H](O)[C@H]5O)CC[C@]4(C)[C@H]3CC[C@]12C | 6.2e-06 M l-1 | –
16 | CC(=O)/C=C/[C@H]1CC[C@@]2(O)[C@@H]3CC[C@H]4C[C@@H](O[C@@H]5O[C@H](CO)[C@@H](O)[C@H](O)[C@H]5O)CC[C@]4(C)[C@H]3CC[C@]12C | 3.1e-06 M l-1 | –
17 | COC(=O)/C=C/[C@H]1CC[C@@]2(O)[C@@H]3CC[C@H]4C[C@@H](O[C@@H]5O[C@H](CO)[C@@H](O)[C@H](O)[C@H]5O)CC[C@]4(C)[C@H]3CC[C@]12C | 1.5e-06 M l-1 | –
